Seven molecules from ChEMBL document CHEMBL4049410, “Novel benzimidazolyl tetrahydroprotoberberines: Design, synthesis, antimicrobial evaluation and multi-targeting exploration” (2017) can be followed below.

Experiment [1] deals with Aspergillus flavus. Put plainly: Antifungal activity against Aspergillus flavus after 24 hrs by two-fold serial dilution assay. The class given is functional. The method in brief:
(§1)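 Twofold serial broth dilution following NCCLS guidance, with Chloromycin, Norfloxacin and Fluconazole as positive controls. MIC in μM is the lowest concentration giving complete inhibition of visible bacterial or fungal growth.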

For experiment [2], the system named is Pichia norvegensis. Put plainly: Antifungal activity against Candida mycoderma after 24 hrs by two-fold serial dilution assay. Format: functional. Put shortly: as §1
The test system of experiment [3] is Saccharomyces cerevisiae. Put plainly: Antifungal activity against Saccharomyces cerevisiae after 24 hrs by two-fold serial dilution assay. Format: functional. The method in brief: as §1
Experiment [4] has as its system Cyberlindnera jadinii. Description: Antifungal activity against Candida utilis after 24 hrs by two-fold serial dilution assay. Format: functional. The method in brief: as §1
Experiment [5] relates to Staphylococcus aureus. Put plainly: Antibacterial activity against Staphylococcus aureus ATCC 25923 after 24 hrs by two-fold serial dilution assay. The class given is functional. The method in brief: as §1
Experiment [6] deals with Candida albicans. Description: Antifungal activity against Candida albicans ATCC 76615 after 24 hrs by two-fold serial dilution assay. The class given is functional. The method in brief: as §1
Experiment [7] has as its system Escherichia coli. Put plainly: Antibacterial activity against Escherichia coli DH52 after 24 hrs by two-fold serial dilution assay. Format: functional. Put shortly:
as §1

The test system of experiment [8] is Proteus vulgaris. Put plainly: Antibacterial activity against Bacillus proteus ATCC 13315 after 24 hrs by two-fold serial dilution assay. Format: functional. The method in brief:
as §1

The subject of experiment [9] is Micrococcus luteus. Put plainly: Antibacterial activity against Micrococcus luteus ATCC 4698 after 24 hrs by two-fold serial dilution assay. The class given is functional, NCTC 2665. Put shortly:
as §1

Experiment [10] deals with Pseudomonas aeruginosa. Put plainly: Antibacterial activity against Pseudomonas aeruginosa after 24 hrs by two-fold serial dilution assay. The class given is functional. The method in brief:
as §1

In experiment [11] the test system is Escherichia coli. Description: Antibacterial activity against Escherichia coli JM109 after 24 hrs by two-fold serial dilution assay. Format: functional. The method in brief: as §1
Experiment [12] has as its system Bacillus subtilis. Description: Antibacterial activity against Bacillus subtilis after 24 hrs by two-fold serial dilution assay. Format: functional. Put shortly: as §1
In experiment [13] the test system is Shigella dysenteriae. Description: Antibacterial activity against Shigella dysenteriae after 24 hrs by two-fold serial dilution assay. The class given is functional. The conditions noted are these: Shigella dysenteriae, 24 h; read-out: MIC.
Experiment [14] has as its system Staphylococcus aureus. Put plainly: Antibacterial activity against methicillin-resistant Staphylococcus aureus N315 after 24 hrs by two-fold serial dilution assay. The class given is functional.
Experiment [15] deals with Salmonella typhi. Description: Antibacterial activity against Bacillus typhi after 24 hrs by two-fold serial dilution assay. The class given is functional, Salmonella enterica subsp. enterica serovar Typhi.
The mark [16] stands for this setting: Pichia norvegensis, 24 h, read-out: MIC.
Setting [17] is: Saccharomyces cerevisiae, 24 h, read-out: MIC.
Setting [18] is: Williopsis jadinii, 24 h, read-out: MIC.
Where [19] appears, read: Staphylococcus aureus, ATCC 25923, 24 h, read-out: MIC.
[20] abbreviates: Escherichia coli, DH52, 24 h, read-out: MIC.
Setting [21] is: Proteus vulgaris, ATCC 13315, 24 h, read-out: MIC.
Setting [22] is: Staphylococcus aureus, N315, 24 h, read-out: MIC.
Where [23] appears, read: Micrococcus luteus, NCTC 2665, 24 h, read-out: MIC.
The mark [24] stands for this setting: Pseudomonas aeruginosa, 24 h, read-out: MIC.
Where [25] appears, read: Escherichia coli, JM109, 24 h, read-out: MIC.
[26] abbreviates: Bacillus subtilis, 24 h, read-out: MIC.
[27] abbreviates: Candida albicans, ATCC 76615, 24 h, read-out: MIC.

The structures appear in SMILES notation. Converted amounts (≈) assume the structure as drawn.

One may read the MIC as the lowest concentration found to suppress growth. Turning to `OC(Cn1cncn1)(Cn1cncn1)c1ccc(F)cc1F` [FLUCONAZOLE], the MIC in experiment [1] (Aspergillus flavus, 24 h, read-out: MIC) turned out to be 836 µM (≈ 256 µg/mL); in [2] (setting [16]), 26.1 µM (≈ 7.99 µg/mL); in [3] (setting [17]), 52.2 µM (≈ 16 µg/mL); in experiment [4] (setting [18]), 10.9 µM (≈ 3.34 µg/mL).
As for `COc1cc(-c2nc3ccccc3n2Cc2ccc(F)cc2)c2c(c1O)CN1CCc3cc4c(cc3C1C2)OCO4` (centres undefined), the minimal inhibitory concentration (MIC) stood at 60.2 µM (≈ 33.1 µg/mL) in [5] (setting [19]); 25.1 µM (≈ 13.8 µg/mL) in experiment [6]; 50.2 µM (≈ 27.6 µg/mL) in experiment [1]; 100 µM (≈ 55.1 µg/mL) in experiment [7] (setting [20]); 25.1 µM (≈ 13.8 µg/mL) in [8]; 25.1 µM (≈ 13.8 µg/mL) in experiment [2]. The minimal inhibitory concentration (MIC) in experiment [9] turned out to be 40.1 µM (≈ 22 µg/mL); in experiment [3] (setting [17]), 20.1 µM (≈ 11 µg/mL); in experiment [10], 25.1 µM (≈ 13.8 µg/mL); in experiment [11] it was 25.1 µM (≈ 13.8 µg/mL); in [4] it was 60.2 µM (≈ 33.1 µg/mL); in experiment [12], 20.1 µM (≈ 11 µg/mL).
For the molecule `CCn1cc(C(=O)O)c(=O)c2cc(F)c(N3CCNCC3)cc21` [NORFLOXACIN], the minimum inhibitory concentration (MIC) was found to be 1.1 µM (≈ 0.351 µg/mL) in experiment [5] (setting [19]); 5.3 µM (≈ 1.69 µg/mL) in [13]; 50.1 µM (≈ 16 µg/mL) in experiment [7] (setting [20]); 12.5 µM (≈ 3.99 µg/mL) in experiment [8] (setting [21]); 25.1 µM (≈ 8.02 µg/mL) in experiment [14] (setting [22]); 4.2 µM (≈ 1.34 µg/mL) in experiment [9] (setting [23]). The MIC in experiment [15] (Salmonella enterica, 24 h, read-out: MIC) is 10.4 µM (≈ 3.32 µg/mL); in experiment [10] (setting [24]), 41.8 µM (≈ 13.3 µg/mL); in experiment [11] (setting [25]), 50.1 µM (≈ 16 µg/mL); in experiment [12] (setting [26]) it was 3.1 µM (≈ 0.99 µg/mL).
With `COc1cc(-c2nc3ccccc3n2Cc2cccc(F)c2)c2c(c1O)CN1CCc3cc4c(cc3C1C2)OCO4` (centres undefined), the MIC was determined as 48.5 µM (≈ 26.7 µg/mL) in experiment [5] (setting [19]); 48.5 µM (≈ 26.7 µg/mL) in experiment [6] (setting [27]); 24.3 µM (≈ 13.4 µg/mL) in [1]; 116 µM (≈ 64 µg/mL) in [13]; 38.8 µM (≈ 21.3 µg/mL) in experiment [7]; 38.8 µM (≈ 21.3 µg/mL) in experiment [8]. Besides, the minimal inhibitory concentration (MIC) is 48.5 µM (≈ 26.7 µg/mL) in [2] (setting [16]); 12.2 µM (≈ 6.71 µg/mL) in [14]; 19.4 µM (≈ 10.7 µg/mL) in experiment [9]; 24.3 µM (≈ 13.4 µg/mL) in experiment [3] (setting [17]); 48.5 µM (≈ 26.7 µg/mL) in experiment [10]; 29.1 µM (≈ 16 µg/mL) in experiment [11]. Also, the minimal inhibitory concentration (MIC) worked out at 48.5 µM (≈ 26.7 µg/mL) in experiment [4] and 19.4 µM (≈ 10.7 µg/mL) in [12].
Regarding `COc1cc(-c2nc3ccccc3n2CCCCCCn2c3ccccc3c3ccccc32)c2c(c1O)CN1CCc3cc4c(cc3C1C2)OCO4` (centres undefined), the minimal inhibitory concentration (MIC) in experiment [6] (setting [27]) was found to be 247 µM (≈ 171 µg/mL); in experiment [1] it was 617.6 µM (≈ 427 µg/mL); in experiment [7], 617.6 µM (≈ 427 µg/mL); in [8], 617.6 µM (≈ 427 µg/mL); in experiment [2] (setting [16]), 618 µM (≈ 427 µg/mL); in experiment [14] (setting [22]), 618 µM (≈ 427 µg/mL). The MIC in experiment [9] was determined as 741.1 µM (≈ 512 µg/mL); in experiment [3] (setting [17]), 741 µM (≈ 512 µg/mL); in [10] (setting [24]), 741 µM (≈ 512 µg/mL); in experiment [11] (setting [25]) it was 618 µM (≈ 427 µg/mL); in experiment [4] (setting [18]), 618 µM (≈ 427 µg/mL); in [12] (setting [26]), 741 µM (≈ 512 µg/mL).
For the molecule `COc1cc(-c2nc3ccccc3n2Cc2ccc(Cl)cc2)c2c(c1O)CN1CCc3cc4c(cc3C1C2)OCO4.Cl` (centres undefined), the minimum inhibitory concentration (MIC) in [5] stood at 267.9 µM; in experiment [6] it was 401.9 µM; in [1], 669.8 µM; in experiment [7], 669.8 µM; in experiment [8], 535.9 µM; in experiment [2] it was 267.9 µM. In addition, the MIC in [9] amounted to 535.9 µM; in experiment [3] it was 803.8 µM; in experiment [15], 201 µM; in [10] it was 535.9 µM; in [11], 535.9 µM; in experiment [4] it was 535.9 µM. In experiment [12], this molecule displayed a minimum inhibitory concentration (MIC) of 134 µM.
`COc1cc(-c2nc3ccccc3n2Cc2ccccc2F)c2c(c1O)CN1CCc3cc4c(cc3C1C2)OCO4` (centres undefined): the minimal inhibitory concentration (MIC) in experiment [5] amounted to 58.2 µM (≈ 32 µg/mL); in experiment [6] (setting [27]), 24.3 µM (≈ 13.4 µg/mL); in experiment [1], 24.3 µM (≈ 13.4 µg/mL); in experiment [13], 48.5 µM (≈ 26.7 µg/mL); in experiment [7] (setting [20]), 38.8 µM (≈ 21.3 µg/mL); in experiment [8] (setting [21]), 38.8 µM (≈ 21.3 µg/mL). The minimum inhibitory concentration (MIC) in experiment [2] (setting [16]) is 19.4 µM (≈ 10.7 µg/mL); in experiment [14] (setting [22]) it was 24.3 µM (≈ 13.4 µg/mL); in experiment [9] (setting [23]) it was 29.1 µM (≈ 16 µg/mL); in [3] (setting [17]), 58.2 µM (≈ 32 µg/mL); in [10] (setting [24]), 58.2 µM (≈ 32 µg/mL); in experiment [11] (setting [25]), 29.1 µM (≈ 16 µg/mL). The minimal inhibitory concentration (MIC) turned out to be 9.7 µM (≈ 5.33 µg/mL) in [4] (setting [18]) and 48.5 µM (≈ 26.7 µg/mL) in experiment [12] (setting [26]).
